Bioassay records as filed in PubChem.
ABCB1 inh: ABCB1 efflux pump inhibitors, primary screen, cell-based, multiplex, flow cytometry, ABCG2 counter-screen | ATP-dependent translocase ABCB1 (Homo sapiens), P08183 | CCRF-Adr cells, JC-1 efflux | inhibition, % at 6.6 µM | 190,000 compounds, 0.067% hits | AID 1326, 2008; in the data active = inhibition above about 40%;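 note: 0% = vehicle and 100% = reference inhibitor; higher value means more JC-1 retained so stronger ABCB1 efflux block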
Arbovirus inh: antivirals against arbovirus infection, primary screen, cell-based, full library, 10K replicate subset; arbovirus infection cell-based antiviral screen; inhibition, % at 10 µM; AID 1251, 2008; 200,000 compounds, 0.37% hits; in the data active = inhibition above about 30%
Rad51 HR inh: human RAD51 strand exchange inhibitors, primary screen, biochemical, fluorescence; AID 1385, 2008; inhibition, % at 10 µM; 200,000 compounds, 0.085% hits; DNA repair protein RAD51 homolog 1 (Homo sapiens), Q06609; hRad51 DNA strand exchange, fluorescence dequenching;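 active = inhibition above 40% at the single screening dose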;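 note: 0% = DMSO control wells and 100% = blanks with heterologous ssDNA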
Target sequence (Q06609 whole entry, looked up): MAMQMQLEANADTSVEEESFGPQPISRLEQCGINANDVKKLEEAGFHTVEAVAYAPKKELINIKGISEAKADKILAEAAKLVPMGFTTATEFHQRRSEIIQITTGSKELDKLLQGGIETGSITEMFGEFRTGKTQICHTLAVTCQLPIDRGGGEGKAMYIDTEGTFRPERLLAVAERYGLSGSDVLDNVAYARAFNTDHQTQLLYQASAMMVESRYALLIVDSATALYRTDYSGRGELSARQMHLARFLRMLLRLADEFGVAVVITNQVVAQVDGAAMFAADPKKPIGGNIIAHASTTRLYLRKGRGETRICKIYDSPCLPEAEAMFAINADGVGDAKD
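Assay system: Human Rad51 nucleoprotein filaments preassembled on unlabelled ssDNA | Reagent: Donor/quencher-labelled 47-bp dsDNA substrate | Doses: One concentration, 10 µM final | Times: 37 °C 15-min filament assembly, 30-min compound preincubation, 15-min exchange | Technique: Fluorescein emission 520 nm, excitation 485 nm | Benchmarks: Plate control and blank wells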
MDM2 E3 inh: MDM2-luciferase reporter signal enhancers, primary screen, MDM2 E3 ligase inhibitor project, cell-based, luminescence, 1536-well; cell-based MDM2 ubiquitination luciferase reporter, 2 h; 0 = plate control, 100 = twice control, blank-subtracted; 210,000 compounds, 0.11% hits; signal enhancement, % at 5 µM;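 active = signal enhancement of 30% or more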;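 note: luminescence tracks abundance of the self-degrading MDM2-luciferase fusion protein; higher signal means inhibition of MDM2 E3 ligase activity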
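Assay system: mammalian cells stably expressing self-ubiquitinating, self-degrading MDM2 E3–luciferase fusion. Quantity: 2000 cells in each well. Medium: DMEM culture medium. Compound dosing: single-point 5 µM. Timing: cell settling 4 h, compound treatment 2 h, both 37 °C. Technique: luciferase luminescence. Read-out basis: percent signal gain over controls, blank-subtracted. Benchmarks: plate controls and plate blanks.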
ABCG2 inh: ABCG2 efflux pump inhibitors, primary screen, multiplex with ABCB1, IgMXP3 cells, flow cytometry; JC-1 efflux; 190,000 compounds, 0.1% hits; inhibition, % at 6.6 µM; Broad substrate specificity ATP-binding cassette transporter ABCG2 (Homo sapiens), Q9UNQ0;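 active = inhibition above 80%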;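 note: 0% = DMSO and 100% = nicardipine control wells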
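material = IgMXP3 (ABCG2) plus far-red-tagged CCRF-Adr (ABCB1) cells | amount = 3 million cells/mL, equal mix of both lines | also added = JC-1 transporter substrate | dosing = one concentration, 6.6 µM final | schedule = 10 min at 25 °C | measured by = flow cytometric JC-1 green MFI at 530 nm | read-out basis = percent efflux inhibition, scaled nicardipine 100% to DMSO 0%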
The depositor's hits bear a star; . = no result shown. The list is not random: actives were taken first. Their share in the collection is about 0.62%.

SMILES | ABCB1 inh | Arbovirus inh | Rad51 HR inh | MDM2 E3 inh | ABCG2 inh
CCN(CC)S(=O)(=O)c1ccc2c(c1)nc(SC(C)C(N)=O)n2-c1ccc(OC)cc1 (configuration not stated) | 1.7 | -11.5 | 63.1* | -11.0 | 5.0
O=C1c2cccc(OCC(=O)N3CCCc4ccccc43)c2CCN1Cc1cccnc1 | 5.9 | 2.1 | -4.0 | -5.4 | 24.7
Cc1cc(C)cc(N2C(=O)CC(Sc3nnnn3-c3ccccc3)C2=O)c1 (configuration not stated) | 0.1 | -2.3 | 108.6* | -36.5 | 0.2
CCOc1ccc(-n2c(SCC(=O)Nc3cc(OC)c([N+](=O)[O-])cc3C)nc3ccccc32)cc1 | 23.6 | 53.9* | 4.9 | 5.0 | 10.3
Cc1nc(NS(=O)(=O)c2ccccc2C)c2c3c(sc2n1)CCC3 | 0.4 | 37.7* | 6.4 | -5.4 | -0.5
CC1CCc2c(sc(NC(=O)c3ccccc3C(=O)O)c2C#N)C1 (configuration not stated) | 0.0 | 59.1* | 0.6 | -1.3 | -0.6
CC(C)NC(=O)COc1nncc2ccccc12 | 0.6 | 5.1 | 6.9 | 6.2 | 0.2
Cc1cc(NC(=O)CSc2nc(C(C)C)nc3c2c(=O)n(C)c(=O)n3C)no1 | 0.0 | -4.9 | 0.3 | 33.3* | 1.7
O=C1CCN(Cc2ccccc2)S(=O)(=O)c2ccccc21 | . | . | -1.5 | 39.9* | .
C(=N\Nc1nc(-c2ccccc2)cs1)/c1ccco1 | -0.2 | 36.2* | -9.6 | -5.7 | -0.7
CCS(=O)(=O)CCSC1OC(COC(C)=O)C(OC(C)=O)C(OC(C)=O)C1OC(C)=O (configuration not stated) | 0.9 | 3.7 | . | -10.9 | 1.7
O=C(O)c1ccccc1N/N=C/c1cc(Br)cc(Br)c1O | . | . | 9.7 | -6.2 | .
Cc1ccc(NC(=O)COC(=O)CNC(=O)c2ccc3ccccc3c2)c([N+](=O)[O-])c1 | 0.4 | 0.5 | 3.5 | -1.4 | 3.9
O=C(O)CCN1C(=O)/C(=C/c2ccc(-c3nc4ccccc4s3)o2)SC1=S | -0.1 | 42.2* | . | -11.1 | -1.0
COc1ccc2[nH]c(=O)c(CN(CCCN(C)C)C(=O)Nc3ccc(F)cc3)cc2c1 | -6.4 | 30.3* | -6.1 | -10.9 | -5.1
C=C1CCN(C(C)C(=O)OC)S(=O)(=O)c2ccccc21 (configuration not stated) | . | . | 1.2 | 8.6 | .
Cc1ccc(N(C(=O)c2ccc(S(=O)(=O)N3CCOCC3)cc2)C2C=CS(=O)(=O)C2)cc1 (configuration not stated) | 1.4 | 2.2 | 3.2 | 10.5 | 5.0
CCCCc1ccc(NC(=S)NCc2ccc(OC)cc2)cc1 | 0.1 | -4.6 | -12.7 | -15.5 | -2.4
CCCN(CCC)CCNc1c(NC2CCN(C(=O)OCC)CC2)c(=O)c1=O | 0.2 | 5.4 | -1.9 | 47.7* | 2.1
O=C(CN1C(=O)CCC1=O)Nc1cccc2c1C(=O)NC2=O | 0.6 | 6.0 | 2.5 | -5.4 | 1.3
Cc1nn(CC(=O)OCCOc2ccc(Br)cc2)c(C)c1[N+](=O)[O-] | -0.4 | 60.7* | 0.2 | -14.1 | -0.4
Cc1cccc(N/C(N)=N/c2nc(C(F)(F)F)cc(=O)[nH]2)c1C | 0.1 | -0.4 | 8.8 | -0.9 | 1.1
Cn1nc(C(=O)OCC(=O)Nc2sccc2C(N)=O)c2ccccc2c1=O | . | . | . | 0.7 | .
CCSc1nnc(NC(=O)c2ccc(Br)s2)s1 | -0.1 | 31.0* | 0.2 | -9.2 | 0.6
Cc1ccc(NC(=O)c2c(O)c3ccccc3n(C)c2=O)nc1 | 0.1 | 33.1* | -5.9 | -12.2 | 0.1
SMILES | ABCB1 inh | Arbovirus inh | Rad51 HR inh | MDM2 E3 inh | ABCG2 inh
CCOc1ccc2nc(NC(=O)Nc3cccs3)sc2c1 | -0.7 | 35.7* | 0.2 | . | 4.8
CCC(=O)Nc1nc(=S)ss1 | -0.3 | -2.6 | 62.2* | 5.2 | -1.0
O=c1[nH]c2ccc(S(=O)(=O)N3CCN(c4ccccc4F)CC3)cc2s1 | -0.2 | 38.0* | 0.6 | -1.4 | 1.2
O=C(CCl)N=c1sccn1Cc1cccc2ccccc12 | 0.7 | 31.2* | -8.0 | -19.0 | 8.4
Cc1cccc(C)c1Nc1nc2ccccc2o1 | -2.9 | 46.3* | -1.8 | -5.3 | -4.3
O=C(/C=C/c1ccco1)Nc1scc(-c2ccccc2)c1C(=O)O | . | . | 13.4 | -47.1 | .
CCCCn1c(SCC(=O)N2CCC(C)CC2)nc2ccsc2c1=O | 7.3 | 13.5 | -6.3 | -17.9 | 63.5
CNc1c([N+](=O)[O-])cnn1-c1ccccn1 | -0.2 | -0.4 | 21.6 | -2.6 | -0.1
O=C(NCc1ccccn1)Nc1cccc(NC(=O)NCc2ccccn2)c1 | 0.7 | 6.4 | -2.6 | -11.5 | 2.0
O=C1CC2(CCCC2)Oc2ccccc21 | . | . | 2.0 | . | .
CCc1c(C)c(C#N)c2nc3ccccc3n2c1Cl | -6.1 | -39.8 | -35.1 | 43.9* | 7.2
CS(=O)(=O)N1CCN(C(=O)c2ccc(Cl)s2)CC1 | 0.6 | -0.3 | 43.1* | -16.1 | -2.3
Cc1cc(/C=c2/sc3nc4ccccc4n3c2=O)c(C)n1-c1ccccn1 | 2.7 | -8.8 | -11.2 | -73.7 | 6.5
CC(=O)Nc1ccc(S(=O)(=O)N(C)CC(=O)OCC(=O)N2CCc3ccccc32)cc1 | -0.1 | 4.6 | . | 47.4* | 0.2
O=c1/c(=C/c2cn(-c3ccccc3)nc2-c2ccc(F)cc2)sc2nc3ccccc3n12 | 0.1 | 1.2 | 2.1 | -23.8 | -0.4
CCc1ccc(NC(=O)Cn2ncc3c4ccccc4n(C)c3c2=O)cc1 | . | . | 15.4 | -14.1 | .
Cc1[nH]c2ccc(Cl)cc2c(=O)c1CN1CCCC1 | -0.6 | 3.6 | -1.8 | 35.5* | -3.6
Cc1nc(CS(=O)c2ccc(Cl)cc2)cc(NCc2ccc(Cl)cc2Cl)n1 (configuration not stated) | 2.6 | 85.0* | -9.5 | -8.5 | 12.3
Cc1ccccc1OCCSCc1nc2ccccc2[nH]1 | 0.8 | 66.2* | -10.3 | -36.1 | 19.7
CC1Cc2ccccc2N1C(=O)CSC1=NCCS1 (configuration not stated) | 0.1 | 0.4 | -12.3 | -26.5 | 0.5
Cc1cccc(S(=O)(=O)Nc2nc3ccccc3nc2NCc2ccco2)c1 | 1.1 | 32.8* | . | 10.3 | 2.8
Clc1ccc(Cc2noc(CN3CCN(c4ccccc4)CC3)n2)c(Cl)c1 | 4.8 | 18.0 | 7.8 | 5.3 | 1.3
Cc1cc(N2CCN(S(=O)(=O)c3ccc(Cl)cc3)CC2)c2ccccc2n1 | 11.0 | 35.6* | 5.2 | -7.5 | 5.6
